Results published in ChEMBL document CHEMBL4373712, “Bioactivatable Pseudotripeptidization of Cyclic Dipeptides To Increase the Affinity toward Oligopeptide Transporter 1 for Enhanced Oral Absorption: An Application to Cyclo(l-Hyp-l-Ser) (JBP485)” (J Med Chem, 2019).

B1: Solute carrier family 15 member 1 (Homo sapiens) (protein)
chain: MGMSKSHSFFGYPLSIFFIVVNEFCERFSYYGMRAILILYFTNFISWDDNLSTAIYHTFVALCYLTPILGALIADSWLGKFKTIVSLSIVYTIGQAVTSVSSINDLTDHNHDGTPDSLPVHVVLSLIGLALIALGTGGIKPCVSAFGGDQFEEGQEKQRNRFFSIFYLAINAGSLLSTIITPMLRVQQCGIHSKQACYPLAFGVPAALMAVALIVFVLGSGMYKKFKPQGNIMGKVAKCIGFAIKNRFRHRSKAFPKREHWLDWAKEKYDERLISQIKMVTRVMFLYIPLPMFWALFDQQGSRWTLQATTMSGKIGALEIQPDQMQTVNAILIVIMVPIFDAVLYPLIAKCGFNFTSLKKMAVGMVLASMAFVVAAIVQVEIDKTLPVFPKGNEVQIKVLNIGNNTMNISLPGEMVTLGPMSQTNAFMTFDVNKLTRINISSPGSPVTAVTDDFKQGQRHTLLVWAPNHYQVVKDGLNQKPEKGENGIRFVNTFNELITITMSGKVYANISSYNASTYQFFPSGIKGFTISSTEIPPQCQPNFNTFYLEFGSAYTYIVQRKNDSCPEVKVFEDISANTVNMALQIPQYFLLTCGEVVFSVTGLEFSYSQAPSNMKSVLQAGWLLTVAVGNIIVLIVAGAGQFSKQWAEYILFAALLLVVCVIFAIMARFYTYINPAEIEAQFDEDEKKNRLEKSNPYFMSGANSQKQM

Experiments:
[1] = Half life in Sprague-Dawley rat liver homogenates at 5 mM by HPLC analysis; assay type: ADME, tissue-based
Method in brief: (§1)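 Jejunum and liver homogenates from male SD rats in pH 7.4 PBS, adjusted to 200 µg/mL protein, and rat plasma. Each incubated with compound at 5 mM at 37 °C.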

[2] = Oral bioavailability in Sprague-Dawley rat assessed as JBP485 level at 12 mg/kg equiv of JBP485 by UPLC-MS/MS analysis; assay type: ADME, organism-based; conditions: in vivo
Method in brief: (§2)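 Male SD rats, 200-250 g, fasted 12 h with water, n=6. Oral dose of 12 mg/kg as JBP485 equivalent; dose-effect arms at 12 and 100 mg/kg. JBP485 given iv at 6 mg/kg as the reference. Jugular blood taken at 0.083-10 h. Plasma JBP485 by UPLC-MS/MS. Absolute F = (AUCpo×Div)/(AUCiv×Dpo)×100%, using AUC0-t.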

[3] = Half life in pH 5.8 phosphate buffer at 5 mM by HPLC analysis; assay type: physicochemical
Method in brief: (§3)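 Compound at 5 mM in 0.1 M HCl, pH 4.5 acetate buffer, pH 5.8/6.8/7.2 phosphate buffers, SGF (pH 1.2) and SIF (pH 6.8), prepared per Chinese Pharmacopoeia. Samples taken at 0-20 h and analyzed by HPLC-UV. k = 2.303×slope of log C versus time; t1/2 = 0.693/k.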

[4] = Cmax in Sprague-Dawley rat assessed as JBP485 level at 12 mg/kg equiv of JBP485 administered orally by UPLC-MS/MS analysis; assay type: ADME, organism-based; set-up: dose 12 mg/kg, route oral; conditions: in vivo, po; method in brief: as §2
[5] = Terminal half-life in Sprague-Dawley rat assessed as JBP485 level at 12 mg/kg equiv of JBP485 administered orally by UPLC-MS/MS analysis; assay type: ADME, organism-based; conditions: in vivo, po
Method in brief: (§4)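 Fasted male SD rats (200–250 g), oral 12 mg/kg (prodrugs calculated as JBP485). Jugular blood 0.083–10 h, centrifuged, plasma JBP485 by UPLC-MS/MS; n=6.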

[6] = Tmax in Sprague-Dawley rat assessed as JBP485 level at 12 mg/kg equiv of JBP485 administered orally by UPLC-MS/MS analysis; assay type: ADME, organism-based; conditions: in vivo, po; method in brief: as §4
[7] = Half life in pH 6.8 phosphate buffer at 5 mM by HPLC analysis; assay type: physicochemical; method in brief: as §3
[8] = Half life in Sprague-Dawley rat plasma at 5 mM by HPLC analysis; assay type: ADME, cell-free; method in brief: as §1
[9] = Ratio of half-life in pH 7.2 phosphate buffer to half-life in Sprague-Dawley rat plasma; assay type: ADME
[10] = Ratio of half-life in pH 7.2 phosphate buffer to half-life in Sprague-Dawley rat intestinal homogenates; assay type: ADME, tissue-based; conditions: tissue homogenate
[11] = Half life in pH 7.2 phosphate buffer at 5 mM by HPLC analysis; assay type: physicochemical; method in brief: as §3
[12] = AUC (0 to t) in Sprague-Dawley rat assessed as JBP485 level at 12 mg/kg equiv of JBP485 administered orally by UPLC-MS/MS analysis; assay type: ADME, organism-based; conditions: in vivo, po; method in brief: as §2
[13] = Half life in Sprague-Dawley rat intestinal homogenates at 5 mM by HPLC analysis; assay type: ADME, tissue-based, Intestine; method in brief: as §1
[14] = Ratio of half-life in pH 7.2 phosphate buffer to half-life in Sprague-Dawley rat liver homogenates; assay type: ADME, tissue-based; conditions: tissue homogenate
[15] = Half life in pH 4.5 acetate buffer at 5 mM by HPLC analysis; assay type: physicochemical; method in brief: as §3
[16] = Half life in 0.1 M HCl at 5 mM by HPLC analysis; assay type: physicochemical; method in brief: as §3
[17] = Half life in pH 1.2 simulated gastric fluid at 5 mM by HPLC analysis; assay type: ADME; method in brief: as §3
[18] = Half life in pH 6.8 simulated intestinal fluid at 5 mM by HPLC analysis; assay type: ADME; method in brief: as §3
[19] = Apparent permeability across human Caco2 cells at 0.5 mM measured after 5 to 60 mins by UPLC-MS/MS analysis; assay type: ADME, cell-based; conditions: caco-2, 500 µM
Method in brief: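 Caco-2 cells grown on 0.4 µm transwell inserts; monolayers used only with TEER >300 Ω/cm². Compound at 0.5 mM in apical pH 6.0 HBSS, basolateral pH 7.4 HBSS, 37 °C. Basolateral samples taken at 5, 15, 30, 45 and 60 min. Quantified by UPLC-MS/MS; Papp from steady-state flux, area and initial donor concentration. Three repeats.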

[20] = substrate: O=C1N[C@@H](CO)C(=O)N2C[C@H](O)C[C@@H]12; experiment: (§5) Substrate activity at PEPT1 in human Caco2 cells assessed as Km measured after 10 mins by Eadie-Hofstee plot analysis; assay type: ADME, cell-based
Method in brief: (§6)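 Caco-2 uptake at 0.2–5 mM compound for 10 min at 37 °C, cells washed ice-cold and lysed, drug quantified by UPLC-MS/MS and normalised to protein. Km from Eadie–Hofstee plot; n=3.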

[21] = substrate: [H][C@@]12C[C@@H](O)CN1C(=O)[C@H](COC(=O)[C@@H](N)C(C)C)NC2=O; experiment: as §5; assay type: ADME, cell-based; method in brief: as §6
[22] = substrate: O=C(O)[C@H](CO)NC(=O)[C@@H]1C[C@@H](O)CN1; experiment: as §5; assay type: ADME, cell-based; method in brief: as §6

Molecule | half-life at 5000 µM [1] [min] | F [2] [%] | half-life at 5000 µM [3] [min] | Cmax [4] [µM] | beta t1/2 [5] [h] | Tmax [6] [min] | half-life at 5000 µM [7] [min] | half-life at 5000 µM [8] [min] | Ratio [9] | Ratio [10] | half-life at 5000 µM [11] [min] | AUCt [12] [nM/ml.hr] | half-life at 5000 µM [13] [min] | Ratio [14] | half-life at 5000 µM [15] [min] | half-life at 5000 µM [16] [min] | half-life at 5000 µM [17] [min] | half-life at 5000 µM [18] [min] | Papp [19] | other results
N[C@@H](Cc1ccccc1)C(=O)OC[C@@H]1NC(=O)[C@@H]2C[C@@H](O)CN2C1=O | 9.6 | 8.7 | 492 | 10.7 | 2.38 | 60 | 156 | 17.4 | 3 to 35 | 3 to 35 | 138 | 33.9 | < 4.98 | 3 to 35 | > 1200 | > 1200 | > 1200 | 168 | – | –
CCC(C)[C@H](N)C(=O)OC[C@@H]1NC(=O)[C@@H]2C[C@@H](O)CN2C1=O (some centres not stated) | 288 | 31.6 | > 1200 | 41.8 | 0.9 | 54 | 696 | 240 | 3 to 35 | 3 to 35 | 576 | 122.65 | 48 | 3 to 35 | > 1200 | > 1200 | > 1200 | 654 | Permeable | –
CC(C)C[C@H](N)C(=O)OC[C@@H]1NC(=O)[C@@H]2C[C@@H](O)CN2C1=O | 9.6 | 7.4 | 882 | 8.95 | 2.23 | 78 | 156 | 19.2 | 3 to 35 | 3 to 35 | 114 | 28.75 | < 4.98 | 3 to 35 | > 1200 | > 1200 | > 1200 | 144 | – | –
CC(C)[C@H](N)C(=O)O[C@@H]1C[C@H]2C(=O)N[C@@H](CO)C(=O)N2C1 | 126 | 36 | > 1200 | 98.3 | 2.51 | 24.6 | 684 | 366 | 3 to 35 | 3 to 35 | 696 | 139.78 | 54 | 3 to 35 | > 1200 | > 1200 | > 1200 | 666 | Permeable | –
B1 | – | – | – | – | – | – | – | – | – | – | – | – | – | – | – | – | – | – | – | Km [20]: 2530 µM; Km [21]: 860 µM; Km [22]: 650 µM
